# Measurements gathered from unrelated publications.
# Protocols differ between the studies behind these lines.
# Organism: Pseudomonas aeruginosa
# Read-out: microbial growth
Compound,test,test system,setting,MIC
C[C@H]1COCCN1c1nc(NCc2cccnc2C(F)(F)F)c2cccnc2n1,broth dilution,NCTC13437,,64 µg/mL
COC(=O)c1cc(-c2cccc(NC(=S)Nc3cc(C(F)(F)F)cc(C(F)(F)F)c3)c2)on1,broth dilution,ATCC27853,,> 64 µg/mL
CCCCCCCCCCCC(=O)OC[C@H]1O[C@@H](n2cc(C)c(=O)[nH]c2=O)C[C@@H]1O,broth dilution,,,8 µg/mL
Cc1cc(/C=C2\Sc3ccccc3N2CCCN2CCCCC2)c2ccccc2[n+]1C.[I-],broth dilution,ATCCBAA2108,drug-resistant strain,64 µg/mL
CC(=O)C1=C(O)C(CC(C)C)NC1=O (stereo not shown),,PA01,,> 200 µg/mL
CCCCCCC#Cc1cncc(-c2nnc(Sc3ccc([N+](=O)[O-])cc3[N+](=O)[O-])n2C)c1,,,,≥ 20 µg/mL
C[C@@H](O)[C@H]1C(=O)N2C(C(=O)O)=C(S[C@@H]3CN[C@H](C(=O)N(C)C)C3)[C@H](C)[C@H]12,,,,2 µg/mL
COC(=O)c1cc(-c2cccc(NC(=O)Nc3ccccc3F)c2)on1,broth dilution,ATCC27853,,> 64 µg/mL
C[n+]1c(/C=C/c2ccc(O)cc2)cc(/C=C2\Sc3ccccc3N2CCCN2CCOCC2)c2ccccc21.[I-],broth dilution,ATCCBAA2108,drug-resistant strain,> 64 µg/mL
CC1(C)SC2C(NC(=O)C(NC(=O)C3=C(O)C(Cc4ccc([N+](=O)[O-])cc4)NC3=O)c3ccccc3)C(=O)N2C1C(=O)O (stereo not shown),,,,50 µg/mL
CN[C@H](CC(C)C)C(=O)N[C@H]1C(=O)N[C@@H](CC(N)=O)C(=O)N[C@H]2C(=O)N[C@H]3C(=O)N[C@H](C(=O)N[C@H](C(=O)O)c4cc(O)cc(O)c4-c4cc3ccc4O)[C@H](O)c3ccc(c(Cl)c3)Oc3cc2cc(c3O[C@@H]2O[C@H](CO)[C@@H](O)[C@H](O)[C@H]2O[C@H]2C[C@](C)(N)[C@H](O)[C@H](C)O2)Oc2ccc(cc2Cl)[C@H]1O,broth dilution,ATCCBAA2108,drug-resistant strain,> 64 µg/mL
COC(=O)c1cc(-c2cccc(NC(=O)Nc3ccc(F)cc3F)c2)on1,broth dilution,ATCC27853,,> 64 µg/mL
Cc1cc(/C=C2\Sc3ccccc3N2CCCN2CCC(C)CC2)c2ccccc2[n+]1C.[I-],broth dilution,ATCCBAA2108,drug-resistant strain,64 µg/mL
COC(=O)c1cc(-c2cccc(NC(=O)Nc3cc(OC)ccc3OC)c2)on1,broth dilution,ATCC27853,,> 64 µg/mL
C[n+]1c(/C=C/c2ccc(O)cc2)cc(/C=C2\Sc3ccccc3N2CCCN2CCCC2)c2ccccc21.[I-],broth dilution,ATCCBAA2108,drug-resistant strain,> 64 µg/mL
Nc1nc(-c2ccc(NC(=O)Nc3cccc(-c4c[nH]c(N)n4)c3F)cc2F)c[nH]1,broth dilution,PAO1,,> 200 µM
